Assay outcomes: PubChem BioAssay, several laboratories
The list is not random: actives were taken first. Their share in the collection is about 4%.
SENP1 FRET inh – inhibitors of human SENP1 SUMO protease catalytic domain; recombinant SENP1 catalytic domain, CyPet-SUMO1-YPet FRET cleavage; Q9P0U3; 360,000 compounds, 0.21% hits; inhibition, % at 10 µM; AID 624204;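 active = inhibition at least 30% at 10 µM, raw YFP signal under a set limit, fluorescence ratio 0.5 to 1.5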;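 also: 0% = enzyme with DMSO and 100% = no enzyme wells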
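Assay system – human recombinant His6-tagged SENP1 catalytic domain enzyme · Input – SENP1 enzyme, 20 pM final · Buffer or medium – Tris pH 8 buffer plus EDTA, NaCl, BME, BSA, NP40, catalase · Schedule – 50 min reaction at room temperature · Technique – FRET read of cyan and yellow fluorescence · Control set – no-enzyme wells low, DMSO-plus-enzyme wells high control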
H9c2 protect – modulators protecting cardiomyocytes from myocardial damage | H9c2 cardiomyocytes, H2O2 injury protection, ATPLite, 2 h | protection from H2O2 cell death, % at 20 µM | 360,000 compounds, 0.63% hits;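 active = compounds giving at least 50% protection of heart cells from peroxide-induced death in the single-dose screen, raw or plate-pattern-corrected value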;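 also: 0% = DMSO wells with peroxide and 100% = DMSO wells without peroxide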
FAS TE block – inhibitors of human fatty acid synthase thioesterase domain; recombinant FAS-TE, OMFH fluorogenic substrate, fluorescence endpoint; inhibition, % at 15 µM; 360,000 compounds, 0.67% hits; AID 602261;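 active = compounds whose normalised, plate-corrected inhibition of enzyme fluorescence in the single-dose primary screen is 50% or more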;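 also: 0% = DMSO with enzyme and 100% = substrate without enzyme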
NR3A LBD binder – NR3A (human) ligand-binding domain modulation | NR3A LBD differential scanning fluorimetry, Tm shift; 0% = protein alone, 100% = glycine-bound protein | Tm shift relative to glycine control, % at 25 µM | 340,000 compounds, 2.5% hits;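 active = melting temperature shift of at least 10% of the positive control shift, at one fixed dose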
Arr AP2 block – inhibitors of human beta-arrestin and AP2 interaction | FITC-arrestin peptide / GST-AP2 beads, flow cytometry; AP2 beta2 appendage carries R879A mutation | inhibition, % at 10 µM | 340,000 compounds, 0.31% hits;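 active = inhibition above a set limit, near 3 SD of compounds lacking own fluorescence, cut at about 54% in these data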;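 also: plate controls were DMSO wells for no effect and 5 µM unlabelled arrestin peptide for full effect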
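Material – AP2 appendage R879A on GSH beads · Buffer or medium – PBS with 0.05% Tween 20 and 0.1% BSA · Probe or stimulus – fluorescein-tagged arrestin peptide at 50 nM final · Incubation – compound with beads 12 min RT, then probe 1 h RT · Detection – high-throughput flow cytometry of beads, ex 488, em 535 nm · Evaluation – percent response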
hiPSC survival – enhancers of human iPSC single-cell survival; hiPSC single-cell survival, ATPlite luminescence; 100% = ROCK inhibitor wells, 0% = DMSO; survival enhancement, % at 20 µM; 360,000 compounds, 0.044% hits; in the data active = survival enhancement above about 18%;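 also: cells exposed to compounds for 16 hours before the ATP read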
* = called active by the depositor; . = no result shown.

SMILES	SENP1 FRET inh	H9c2 protect	FAS TE block	NR3A LBD binder	Arr AP2 block	hiPSC survival
Cc1cc(Nc2ncc(Cl)cc2Cl)n(-c2ccccc2)n1	1	2	3	11*	-7	-1
COc1ccc(Nc2nnc(SC(C(=O)Nc3ccc(OC)c(Cl)c3)c3ccccc3)s2)cc1 (stereo not drawn)	0	-11	24	25*	-3	2
CN(CC(=O)OCC(N)=O)S(=O)(=O)c1ccc(Cl)cc1	4	-7	-10	0	13	0
COc1cc(OC)cc(C(=O)Nc2ccc(C(=O)NCC3CCCO3)cc2)c1 (stereo not drawn)	-3	11	-3	0	11	1
COc1ccc(C2=Nc3ccccc3N(C(=O)c3ccc(C)cc3)C2C(=O)Nc2c(C)cccc2C)cc1 (stereo not drawn)	-5	.	.	.	.	.
O=c1cc(-c2ccc(O)cc2)oc2ccccc12	-62	22	1	5	-2	0
COc1cc(/C=N/NC(=O)c2cc(-c3c(C)nn(-c4ccccc4)c3C)n[nH]2)ccc1O	-1	51*	-5	1	2	-1
CCCCNC(=O)c1nc(-c2cc3ccccc3[nH]2)oc1-c1ccccc1	-8	.	.	.	.	.
O=C(c1cccc(S(=O)(=O)N2CCN(c3ccc(F)cc3)CC2)c1)N1CCCC(C(F)(F)F)C1 (stereo not drawn)	2	-9	25	0	-13	-1
COc1cc(C(F)(F)F)c(C(=O)N(C)Cc2cccc(Cl)c2)cn1	1	4	4	14*	1	0
C#CCN(C[C@H]1[C@H](OC(=O)NC2CC2)[C@H](OC(=O)NC2CC2)C[C@H]2C(=O)N(c3ccccc3)C(=O)[C@@H]12)S(=O)(=O)c1ccc(C)cc1	1	12	-4	.	.	-1
CC1CCN(S(=O)(=O)c2ccc(NC(=O)c3ccncc3)cc2)CC1	0	-9	0	12*	-3	0
O=C(Nc1cccc(-c2nc3ccccc3s2)c1)c1ccc2c(c1)OCO2	1	11	10	10*	-7	2
CNC(=S)N(Cc1cccs1)Cc1cc2cc(OC)c(OC)cc2[nH]c1=O	-1	9	-5	-1	-11	-3
CC1CCN(c2ccccc2NC(=O)c2cc([N+](=O)[O-])ccc2N2CCOCC2)CC1	2	-5	34	-2	3	0
O=C(N/N=C/c1cccc(O)c1)N/N=C/c1cccc(O)c1	-1	-5	2	10*	2	-1
Cc1cc(C)n2nc(C(=O)N/N=C/c3ccc(Cl)cc3)nc2n1	4	4	-7	1	9	3
CCC(=O)NC(=S)Nc1ccc(NC(=O)c2ccc(C)c([N+](=O)[O-])c2)cc1	0	3	-5	34*	0	-2
CC(=O)Nc1ccc(S(=O)(=O)Nc2nc3ccccc3nc2Nc2ccccc2)cc1	-11	4	-1	10*	5	0
CCn1c(O)c(/C=N/N=C/c2ccccc2)c2ccc(C3=NNC(=O)CC3)cc21	-31	76*	-59	0	-6	4
O=C(c1cc(=O)[nH]c2ccccc12)N1CCN(S(=O)(=O)c2ccc3ccccc3c2)CC1	0	103*	6	-4	-1	3
O=C1NC2(CCCCC2)C(=O)N1CCS(=O)(=O)Oc1ccccc1	-1	-3	-2	12*	0	-2
Nc1ncnc2c1ncn2[C@@H]1O[C@H](CNC(=O)[C@@H]2CCN2)[C@@H](O)[C@H]1O	3	3	-7	15*	8	2
CCOC(=O)c1ccc(NC(=O)c2nc[nH]c2C(=O)N(C)CCO)cc1	0	-1	-2	.	.	0
CCOC(=O)c1c(C)[nH]c(C)c1C(=O)CSc1nc2ccccc2c(=O)n1-c1ccc(CC)cc1	-1	14	23	2	-2	1
SMILES	SENP1 FRET inh	H9c2 protect	FAS TE block	NR3A LBD binder	Arr AP2 block	hiPSC survival
Cc1ccc(NC(=O)C(C)Sc2nnc3n2CCCCC3)cc1S(=O)(=O)N1CCOCC1 (stereo not drawn)	2	2	-5	.	.	3
O=C(Nc1ccccc1F)c1ccc(CNS(=O)(=O)c2cccc(C(F)(F)F)c2)cc1	2	1	-7	0	-3	-1
COc1ccc([C@H]2C[C@@H](O)[C@H](n3cc(C4CC4)nn3)CN2C(=O)c2cccs2)cc1	1	2	-6	.	.	0
Cc1cccc2cc(CN(Cc3cccs3)C3(c4nnnn4C4CCCC4)CCCC3)c(=O)[nH]c12	2	-12	31	11*	6	-2
Oc1ccccc1C1Nc2cccc3cccc(c23)N1	-3	-6	4	11*	23	6
CCOC(=O)c1ccc(NC(=S)NCC(O)c2ccccc2)cc1 (stereo not drawn)	0	-9	-6	10*	2	0
CC(C)C(C(=O)NCc1ccccc1)N1CCN(C(=O)C2CCCO2)CC1 (stereo not drawn)	3	.	.	.	.	.
COc1ccc(/C=N/n2cnc3c(sc(=S)n3-c3ccccc3)c2=O)cc1	1	-8	3	16*	-8	0
CC12COC3(C(=O)Nc4ccc(Cl)cc4)CC1CCC32C (stereo not drawn)	0	-6	8	-2	-17	4
CC1(C)OCC(N)(CO)CO1	2	-3	-5	.	.	3
CSc1cccc(NC(=S)NC(=O)CCc2ccccc2)c1	-1	-10	25	-11	-2	0
Cc1nnsc1-c1onc(C)c1C(=O)Nc1cc(Cl)cc(Cl)c1	1	-28	45	7	-8	-1
COc1cc(-c2cc(C(=O)NCc3ccco3)c3ccccc3n2)cc(OC)c1OC	1	59*	5	7	-15	0
CCCCC1=C(C(=O)OCC)C(C(=O)OCC)Oc2ccccc21 (stereo not drawn)	2	-12	16	18*	-7	2
COc1cccc(C(=O)Nc2nnc(SCC(=O)Nc3ccc(NC(C)=O)cc3)s2)c1	1	-16	-8	37*	6	0
Cc1ccc(NC(=O)CN(C)S(=O)(=O)c2cccc3cccnc23)cc1F	-5	-5	3	14*	-8	0
O=C(Nn1c(O)c(C=C2N=c3ccccc3=N2)sc1=S)c1cccc(Cl)c1	-11	8	1	29*	14	1
O=C(OCc1cn([C@H]2C[C@H](c3ccc(Cl)cc3)N(C(=O)c3cccs3)C[C@@H]2O)nn1)c1ccccc1	3	-4	-2	.	.	-2
Cc1cc(NC(=O)c2sc(Nc3cccc(C(F)(F)F)c3)nc2N)no1	-4	-3	9	20*	13	-3
CC1(C)CC(=O)C=C(c2n[nH]nc2-c2ccccc2)C1	1	12	-14	.	.	-2
